# Test results taken from PMC6452901 (Nature biomedical engineering, 2019).
# Assays:
# [1] = target: T1, murine Granzyme B (Mus musculus, UniProt P04187); assay: In vitro protease cleavage assay of nanosensors with recombinant GzmB; format: biochemical
# T1 sequence (P04187 21-247): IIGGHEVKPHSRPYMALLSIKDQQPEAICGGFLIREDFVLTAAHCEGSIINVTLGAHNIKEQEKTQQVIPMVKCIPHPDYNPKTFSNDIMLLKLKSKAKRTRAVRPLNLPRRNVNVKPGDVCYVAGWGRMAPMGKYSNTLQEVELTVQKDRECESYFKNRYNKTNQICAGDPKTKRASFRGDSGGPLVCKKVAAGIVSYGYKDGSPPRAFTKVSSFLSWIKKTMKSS
# Method in brief: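 Candidate GzmB substrates (6–12-mer, Ile at P4, Asp at P1) were conjugated to iron-oxide nanoparticles. They were incubated with recombinant GzmB in PBS + 1% BSA at 37 °C with fluorescence monitoring. Fluorescence traces were fitted to compare initial cleavage velocities.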
# [2] = system: skin allograft (BALB/c donor); assay: Skin allograft rejection under tacrolimus immunosuppression; format: in vivo, C57BL/6 mice; details: 2 mg/kg I.P.; treated PODs 7, 12 n = 6; untreated POD 7 n = 8
# Method in brief: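 Allograft recipients received tacrolimus 2 mg/kg i.p. or saline daily from POD −1 to POD 7, plus doses on PODs 9 and 11. FITC-labelled nanosensors (10 nmol by peptide) were given before transplant (POD −4) and on PODs 7 and 12, followed by 90-min urine collection. Urinary FITC was bead-purified with anti-FITC, converted to percent injected dose, and expressed as fold over pre-transplant; unpaired two-sided t-test.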
# [3] = target: T2, GzmB (Mus musculus, UniProt P04187); assay: In vivo GzmB activity imaging with NIR activatable probe; set-up: species or system C57BL/6 mice; details: 10 nmol by peptide, organs excised at 24 hours
# T2 sequence (P04187 21-247): T1 sequence (P04187 21-247)
# [4] = Immunogenicity study; format: in vivo, C57BL/6 mice; details: 10 nmol I.P., with or without complete Freund's adjuvant, total serum IgG, n = 3
# Method in brief: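 On day 0, C57BL/6 mice received a single i.p. dose in one of five arms: free GzmB substrate peptide (10 nmol), nanosensors (10 nmol by peptide), nanosensors plus complete Freund's adjuvant, chicken ovalbumin (100 μg) plus CFA, or saline. Serum came from retro-orbital blood, was spun at 3,500 G for 5 min and stored at −80°C. Total IgG was then quantified by immunoassay.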
# [5] = target: T2, GzmB; assay: Tracking of cleaved fragments after in vivo GzmB cleavage; set-up: species or system C57BL/6 mice; details: POD 7, VT750-labelled, 10 nmol by peptides, 90 minutes post administration, tissue homogenates
# [6] = system: skin allograft and isograft; format: in vivo, C57BL/6 mice; details: POD 7 (peak), i.v., surface-labeled, mice with both grafts, n = 5
# [7] = system: membrane attack complex (MAC); assay: ELISA of membrane attack complex; set-up: species or system human; details: serum samples, MicroVue CH50 Eq EIA, after 1 hour, n = 3
# Method in brief: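 Human control serum was mixed with activity nanosensors, and complement was triggered with heat-aggregated gamma globulin. Fluorescence was read for 1 h, then supernatants were assayed for membrane attack complex by CH50-equivalent EIA, which is proportional to CH50 U. Data are means ± s.e.m., n = 3, compared by one-way ANOVA with Tukey post-test.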
# [8] = Clearance of residual urine fluorescence after a single injection; format: in vivo, mice; details: n = 3
# [9] = system: GzmB activity in skin allograft; assay: Urinary prediction of acute rejection in skin graft mice; format: in vivo, C57BL/6 mice; details: FITC-labelled, 10 nmol by peptides, urine collected for 90 minutes, n = 6
# Method in brief: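 This was a paired design in C57BL/6 recipients of BALB/c tail-skin grafts. FITC-labelled nanosensors (10 nmol by peptide) were dosed at POD −4 and at post-transplant days, and mice voided over plates for 90 min. Urinary FITC was captured on anti-FITC magnetic beads and quantified against a free-FITC ladder. Values were volume-normalised to percent injected dose, scaled to pre-transplant mean and variance; one-way ANOVA with Dunnett post-test.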
molecule,measurement,setting,value
AIEFD|SG,initial cleavage velocity by recombinant GzmB,"[1]; library of 13 candidate substrates conjugated to IONPs, n = 4",highest initial cleavage velocity
C=CC[C@@H]1/C=C(\C)C[C@H](C)C[C@H](OC)[C@H]2O[C@@](O)(C(=O)C(=O)N3CCCC[C@H]3C(=O)O[C@H](/C(C)=C/[C@@H]3CC[C@@H](O)[C@H](OC)C3)[C@H](C)[C@@H](O)CC1=O)[C@H](C)C[C@@H]2OC [Tacrolimus],nanosensor urine signals of treated versus untreated allograft mice,[2],blunted compared to untreated mice
kGGsIEFDSGGGs{PRA}c [activatable probe],"probe activation in tissues, allograft versus isograft mice",[3],significantly increased in allograft skin but statistically equivalent in all major organs
(FITC)AIEFDSGc [activity nanosensors],induction of neutralizing antibodies,[4],do not induce neutralizing antibodies
same,"fluorescence in kidneys, allograft compared to isograft mice",[5],3 fold
same,signal increase in skin allograft over skin isograft,[6],4 fold
same,MAC formation (complement activation by a foreign surface),[7],no elevation in MAC formation
same,time to full clearance of residual urinary fluorescence,[8],≤ 2 days
same,activation (fluorescence) in samples that contained recombinant GzmB,"[1]; saline, plasma or serum samples spiked with GzmB, 6 nM by NP, 300 nM by peptide, 37 °C, 60 minutes",markedly activated
same,post-graft urine signals from allograft recipients versus pre-graft baseline,[9],significantly elevated as early as POD 5
